RGS4 inh – human RGS4 inhibition; P49798; HEK293 M3R/RGS4 inducible, Fluo-4 calcium flux; stronger effect = higher value; triggered by carbachol at its EC20; B-score at 10 µM; actives 0.45% (n = 310,000);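 active means B-score, a plate-corrected calcium signal, over three deviations above library mean, with baseline fluorescence within five deviations of library mean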;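 further: RGS4 expression induced by doxycycline in cells with stable M3 receptor; B-score is computed from the integrated fluorescence ratio over baseline after carbachol; higher B-score means a larger calcium signal and so more RGS4 inhibition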
RGS4 act – RGS4 potentiation or activation. HEK293 M3R/inducible RGS4, carbachol calcium flux Fluo4; stronger effect = lower value. B-score at 10 µM. actives 0.92% (n = 310,000);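 active means B-score of the integrated calcium signal more than 4 SD below the library mean, with starting fluorescence not abnormally high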;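 further: negative B-score means reduced calcium response which marks RGS4 activation or potentiation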
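Material: M3R-expressing HEK293 line, RGS4 induced by doxycycline | Schedule: Overnight RGS4 induction, 30 min dye load 37 °C, 20 min compound RT | Measured by: Fluo4 fluorescence kinetic imaging of calcium | Read-out: Integrated calcium ratio converted to B score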
MrgX1 allo act – human MrgX1 positive allosteric modulation, primary screen; MrgX1-HEK293, Fluo-4 calcium flux, FDSS; stronger effect = higher value; B-score at 10 µM; actives 0.63% (n = 310,000);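 active means plate-corrected calcium response at least 3 library SD above typical, normal starting fluorescence, not activating the receptor alone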;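 further: compound read alongside a low EC10 to EC30 dose of BAM8-22 agonist; peak minus trough fluorescence over baseline measured at the second addition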
Target sequence (Q96LB2 whole entry, looked up): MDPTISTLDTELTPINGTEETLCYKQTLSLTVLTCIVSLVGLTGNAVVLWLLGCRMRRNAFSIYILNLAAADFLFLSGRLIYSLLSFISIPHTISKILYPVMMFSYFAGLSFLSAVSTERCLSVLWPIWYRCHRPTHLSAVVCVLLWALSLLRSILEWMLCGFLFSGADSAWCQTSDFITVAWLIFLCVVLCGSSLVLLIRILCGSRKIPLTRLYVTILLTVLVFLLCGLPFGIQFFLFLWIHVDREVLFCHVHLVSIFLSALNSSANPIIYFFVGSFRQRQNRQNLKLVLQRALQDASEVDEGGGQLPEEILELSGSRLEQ
MrgX1 antag – antagonists of human MrgX1 receptor; actives 1.3% (n = 310,000); AID 588676; MRGX1-HEK293 calcium flux, Fluo-4, BAM8-22 antagonism; stronger effect = lower value; B-score at 10 µM;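 active means calcium-response B-score plate-corrected more than 3 library SD below zero, starting fluorescence within 5 deviations, no agonist response on first addition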;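 further: peak minus trough fluorescence over baseline after final BAM8-22 challenge near maximal dose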
MrgX1 agonist – activates human MrgX1 receptor signaling; B-score at 10 µM; AID 588627; Q96LB2; MrgX1-HEK293 cells, Fluo-4 calcium fluorescence, agonist mode; stronger effect = higher value; actives 0.44% (n = 310,000);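 active means calcium response B-score plate-corrected fluorescence ratio at least 3 library SD, with starting fluorescence B-score inside 5 SD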
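times = overnight plating, then 30 min 37 °C plus 30 min room-temperature dye loading | assay system = stable human MrgX1 HEK293 cell line | input = fifteen thousand cells per well | signal = kinetic calcium dye fluorescence, Fluo-4 NW | dosing = compound delivered in addition one of three | read-out = B-scored fluorescence response ratio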
Numbers without * were called inactive; i = inactive; . = not tested or not shown. Rows were chosen to be rich in hits. Some 3.5% of all compounds tested hit in one or more screens of this group.

SMILES	RGS4 inh	RGS4 act	MrgX1 allo act	MrgX1 antag	MrgX1 agonist
O=C1NC2(CCCCC2)C(=O)N1Cc1ccc([N+](=O)[O-])cc1	i	i	i	-7.2*	i
O=[N+]([O-])c1cc(S(=O)(=O)N2CCCCCC2)ccc1F	.	.	6.6*	i	i
COc1ccc(-c2csc3ncnc(N4CCN(c5ccccc5[N+](=O)[O-])CC4)c23)cc1	i	-7.3*	i	i	i
COc1cc(N2CCCC2)c(OC)cc1/C=C1/NC(=S)NC1=O	i	i	i	-5.4*	i
Cc1ccccc1-n1c2nc(=O)n(C)c(=O)c-2cc2ccccc21	i	i	i	i	i
Cc1nn(Cc2ccccc2)c(C)c1NC(=O)CCCn1nc([N+](=O)[O-])cc1C	i	i	i	i	i
CNC(=O)c1ccccc1Nc1ccc(SC(F)F)cc1	i	i	i	i	i
Cn1c(O)c(/C=N/NC(=O)c2cc3ccccc3cc2O)c2ccccc21	i	-7.6*	i	i	50*
CCCCS(=O)(=O)/C=C\C=C/S(=O)(=O)CCCC	i	i	i	i	33*
COc1ccc(-c2csc3ncnc(N4CCN(S(=O)(=O)c5ccc(C(C)=O)cc5)CC4)c23)cc1	i	-7*	i	i	i
CCCOc1ccc(C(C(=O)OCCN(CC)CC)c2ccccc2)cc1 (configuration not stated)	i	-7.4*	i	-4.6*	i
Cc1cc(NC(=O)C(C)Oc2ccc(Cl)cc2Cl)no1 (configuration not stated)	i	i	i	i	i
O=C(Nc1cccn(Cc2c(Cl)cccc2Cl)c1=O)c1c(Cl)cccc1Cl	i	i	i	i	i
CSc1cccc(NC(=S)N(CCC(C)C)C2CCN(C(C)=O)CC2)c1	i	i	i	i	i
CCCSc1cc(N2CCN(C)CC2)nc(-c2ccc(OC)cc2)n1	i	i	i	i	i
COc1ccc(CCn2nc(C)c([N+](=O)[O-])c2C)cc1	i	i	i	-6.5*	i
Cc1sc2ncnc(N3CCOCC3)c2c1C	i	i	i	i	i
C=CCN1C(=O)[C@@H]2Cc3c([nH]c4ccccc34)C(c3ccc(O)cc3)N2C1=S (some centres not stated)	i	i	i	-5.3*	i
CC1=C/C(=N\OS(=O)(=O)c2ccccc2)C(C)=CC1=O	.	.	15*	i	i
CCOC(=O)c1ccc(NC(=S)NCCc2ccccc2)cc1	i	i	i	i	i
COc1cccc(C(=O)N/N=C2\SCC(=O)N2Cc2ccc3c(c2)OCO3)c1	i	i	i	-5.6*	i
CN(CCOc1ccccc1)C(=O)C1CCN(C(=O)c2ccc(F)cc2)CC1	i	i	i	i	i
N#C/C(=C\c1ccc(OCc2ccc(Br)cc2)cc1)C(=O)Nc1cccc(C(=O)O)c1	i	i	i	i	i
COc1ccc(/C=C\C(=O)Oc2cccc(/C=N/NC(=O)Cc3ccc(OC)c(OC)c3)c2)cc1	i	i	i	-5.5*	i
COc1ccc(OCC(=O)NNC(=S)NC(=O)C2CC2)cc1	i	i	i	i	i
c1ccc(CCN2CCN=C2Nc2ccccc2)cc1	i	i	i	i	i
CC1(C)CC(=O)c2sc(NS(=O)(=O)c3ccc(Cl)cc3)nc2C1	i	i	i	i	i
CN1CCN(c2ccc(NC(=O)CSc3nnnn3-c3ccccc3F)cc2)CC1	i	i	i	i	i
